Assay results from different studies.
Compare with care: the assays were run in different laboratories.
Target: Rho-associated protein kinase 1 (ROCK1, Homo sapiens, UniProt Q13464)

Structure (SMILES)	observed	technique	concentration	remaining binding [%]
O=C(NCCCN1CCOCC1)c1ccc(Nc2ncc(Cl)c(-c3ccc(Cl)s3)n2)cc1	binding	competition with immobilised ligand	1 µM	90
CN(c1nccc(-c2cnn3ncccc23)n1)C1CC1	binding		1 µM	100
Cc1c(NC(=O)c2cc(C(N)=O)nc3cc(F)ccc23)c(C(F)(F)F)nn1Cc1ccc(C#N)cc1	cell-free assay	competition with immobilised ligand	1 µM	97
Nc1ncc2c(n1)-c1c([nH]c3ccc(C#CC4CC4)cc13)CCCC2	binding	competition with immobilised ligand	1 µM	100
CN(CCCC(F)(F)F)c1nccc(-c2cnn3ncccc23)n1	binding		1 µM	100
C[C@@H](c1ccc(-n2cnc3c(N)ncnc32)cc1)N1CCc2nn(C)c(Cc3ccccc3)c2C1=O	binding	competition with immobilised ligand	0.1 µM	85
CO[C@H]1CC[C@H](CNc2ccc(S(=O)(=O)NC(=O)c3ccc(N4CCN(CC5=C(c6ccc(Cl)cc6)CC(C)(C)CC5)CC4)cc3Oc3cnc4[nH]ccc4c3)cc2[N+](=O)[O-])CC1	cell-free assay	competition with immobilised ligand	1 µM	70
F[C@@H]1CCN(c2nccc(-c3cnn4ncccc34)n2)C1	binding		1 µM	100
CCN1CCN(Cc2ccc(C(=O)Nc3ccc(C)c(Oc4ccc5c(c4)CC(=O)N5)c3)cc2C(F)(F)F)CC1	binding	competition with immobilised ligand	1 µM	69
C[C@H](c1ccc(F)cc1)N(Cc1cccc(C(=O)O)c1)C(=O)c1cnc2ccccc2c1	cell-free assay	competition with immobilised ligand	1 µM	100
O=C(c1ccc(Nc2nccc(-c3cc4ccccc4s3)n2)cc1)N1CCC(N2CCCC2)CC1	binding	competition with immobilised ligand	1 µM	7.4
C[C@H](c1ccnc(Nc2nc3ccc(-c4cc(N(C)C)ncn4)cc3[nH]2)c1)N1CCN(C(=O)CC(F)(F)F)CC1	cell-free assay	competition with immobilised ligand	0.1 µM	100
N[C@@H]1CCN(c2nccc(-c3cnn4ncccc34)n2)C1	binding		1 µM	94
COc1cnc(Nc2cccc(S(N)(=O)=O)c2)nc1N1CCN(c2ccccc2)C(=O)C1	binding	competition with immobilised ligand	1 µM	43
CN(C)c1ncc(F)c(-c2cnn3ncccc23)n1	binding		1 µM	100
O=C(Nc1c[nH]nc1C(=O)NC1CCNCC1)c1cc(F)cc(F)c1	binding	competition with immobilised ligand	1 µM	98
O=C(c1ccc(Nc2ncc(Cl)c(-c3cc4ccccc4s3)n2)cc1)N1CCC(N2CCCC2)CC1	binding	competition with immobilised ligand	1 µM	4.5
c1cncc(-c2cccc(Nc3nccc(NC4CCCCC4)n3)c2)c1	binding	competition with immobilised ligand	10 µM	10
O=C(O)c1cc(-c2ccc(C3CCNCC3)cc2)c2ccc(-c3ccc(C(F)(F)F)cc3)cc2c1	cell-free assay	competition with immobilised ligand	1 µM	100
C[C@@H]1CCN(c2nccc(-c3cnn4ncccc34)n2)C1	binding		1 µM	86
CCCOc1ccc([C@H]2[C@H](C(=O)O)[C@@H](c3ccc4c(c3)OCO4)CN2CC(=O)Nc2c(CC)cccc2CC)cc1	cell-free assay	competition with immobilised ligand	1 µM	65
COc1ccnn2ncc(-c3ccnc(N(C)C)n3)c12	binding		1 µM	93
